Eleven compounds from ChEMBL document CHEMBL1124687, “Analogues of atriopeptin(103-125)amide having high binding selectivity” (J Med Chem, 1989) can be followed below.

The target in experiment [1] is T1, Atrial natriuretic peptide receptor 3 (Homo sapiens) (UniProt P17342).
T1 sequence (whole entry): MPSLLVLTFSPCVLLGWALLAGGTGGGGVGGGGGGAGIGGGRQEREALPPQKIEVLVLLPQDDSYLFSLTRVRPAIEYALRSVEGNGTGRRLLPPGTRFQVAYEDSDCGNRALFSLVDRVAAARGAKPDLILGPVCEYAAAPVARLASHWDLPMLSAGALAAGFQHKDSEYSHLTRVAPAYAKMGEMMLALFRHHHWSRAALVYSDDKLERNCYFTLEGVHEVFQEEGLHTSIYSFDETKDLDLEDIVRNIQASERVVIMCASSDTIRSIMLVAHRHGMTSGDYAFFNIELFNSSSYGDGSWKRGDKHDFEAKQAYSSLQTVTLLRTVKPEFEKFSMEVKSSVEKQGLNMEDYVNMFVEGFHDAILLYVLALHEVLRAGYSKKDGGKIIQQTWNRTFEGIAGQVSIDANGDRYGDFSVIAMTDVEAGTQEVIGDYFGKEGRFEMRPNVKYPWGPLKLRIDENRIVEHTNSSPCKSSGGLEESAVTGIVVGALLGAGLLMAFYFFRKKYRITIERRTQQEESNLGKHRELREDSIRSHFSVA
The experiment is described as follows: Binding affinity for non-vasorelaxant receptor by competitive displacement of [125I]-AP(103-126) from rabbit lung membranes. Format: tissue-based. The following applies: Oryctolagus cuniculus, Membrane, target entry is the homologue from another species.

Experiment [2] concerns the target Atrial natriuretic peptide receptor (Homo sapiens) (UniProt P20594+P16066+P17342). The experiment is described as follows: Selectivity factor, ratio of NVR and VR relative binding potency. The format is protein assay. The following applies: Oryctolagus cuniculus.
The species named for the next experiment is Oryctolagus cuniculus. The experiment is described as follows: Binding affinity for vasorelaxant receptor by competitive displacement of [125I]-AP(103-126) from rabbit lung membranes. The format is tissue-based. Conditions: Membrane.
Experiment [3] can be described thus: Apparent binding constant for vasorelaxant subclass of receptors. Also on record: species or system Oryctolagus cuniculus. In a few lines: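 Competitive binding assay on rabbit lung membranes, using atrial peptide analogues.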

Positions of bridges follow the written chain, without caps; N, C: chain ends. Non-standard residues stand in square brackets, D forms with d. Residues, ends and D or L forms follow the SMILES beside them. ξ: configuration not given here. Nva = CCC[C@H](N)C(=O)O; ξA = CC(N)C(=O)O

On to `CC[C@H](C)[C@@H]1NC(=O)[C@H](CCCN=C(N)N)NC(=O)[C@H](CC(=O)O)NC(=O)[C@H]([C@@H](C)CC)NC(=O)[C@H](CCCN=C(N)N)NC(=O)CNC(=O)CNC(=O)[C@H](Cc2ccccc2)NC(=O)C(C)NC(=O)[C@@H](NC(=O)[C@@H](N)CO)CSSC[C@@H](C(=O)N[C@@H](CO)C(=O)N[C@@H](Cc2ccccc2)C(=O)N[C@@H](CCCN=C(N)N)C(N)=O)NC(=O)C(C)NC(=O)CNC(=O)[C@H](CC(C)C)NC(=O)CNC(=O)[C@H](CO)NC(=O)[C@H](CCC(N)=O)NC(=O)[C@H](C)NC(=O)CNC1=O` (some centres undefined) (H-SC[ξA]FGGRIDRIGAQSGLG[ξA]CSFR-NH2; disulfide 2-20), for which the Relative potency in experiment [1] worked out at 1.3; in the experiment filed under Oryctolagus cuniculus, 0.0028. In addition, the Ratio in experiment [2] was 464.

As for `CC[C@H](C)[C@@H]1NC(=O)[C@H](CCCN=C(N)N)NC(=O)[C@H](CC(=O)O)NC(=O)[C@H]([C@@H](C)CC)NC(=O)[C@H](CCCN=C(N)N)NC(=O)[C@@H](NC(=O)CNC(=O)[C@H](Cc2ccccc2)NC(=O)[C@H](C)NC(=O)[C@H](CO)NC(=O)[C@@H](N)CO)CSSC[C@@H](C(=O)NCC(=O)N[C@@H](CC(C)C)C(=O)NCC(=O)N[C@@H](C)C(=O)N[C@@H](CC(N)=O)C(=O)N[C@@H](CO)C(=O)N[C@@H](Cc2ccccc2)C(=O)N[C@@H](CCCN=C(N)N)C(N)=O)NC(=O)[C@H](CCC(N)=O)NC(=O)[C@H](C)NC(=O)CNC1=O` (H-SSAFGCRIDRIGAQCGLGANSFR-NH2; disulfide 6-15), the Relative potency came out at 0.63 in experiment [1] and 0.0013 in the experiment listed under Oryctolagus cuniculus. In experiment [2], the Ratio was found to be 485.

Regarding `CC[C@H](C)[C@@H]1NC(=O)[C@H](CCCN=C(N)N)NC(=O)[C@H](CC(=O)O)NC(=O)[C@H]([C@@H](C)CC)NC(=O)[C@H](CCCN=C(N)N)NC(=O)[C@@H](NC(=O)CNC(=O)[C@H](Cc2ccccc2)NC(=O)[C@H](CSC)NC(=O)[C@H](CO)NC(=O)[C@@H](N)CO)CSSC[C@@H](C(=O)NCC(=O)N[C@@H](CC(C)C)C(=O)NCC(=O)N[C@@H](CSC)C(=O)N[C@@H](CC(N)=O)C(=O)N[C@@H](CO)C(=O)N[C@@H](Cc2ccccc2)C(=O)N[C@@H](CCCN=C(N)N)C(N)=O)NC(=O)[C@H](CCC(N)=O)NC(=O)[C@H](C)NC(=O)CNC1=O` (H-SSC(Me)FGCRIDRIGAQCGLGC(Me)NSFR-NH2; disulfide 6-15), the Relative potency in experiment [1] was 0.59; in the experiment listed under Oryctolagus cuniculus, 0.0016. The Ratio in experiment [2] stood at 369.

As for `CC[C@H](C)[C@@H]1NC(=O)[C@H](CCCN=C(N)N)NC(=O)[C@H](CC(=O)O)NC(=O)[C@H]([C@@H](C)CC)NC(=O)[C@H](CCCN=C(N)N)NC(=O)CNC(=O)CNC(=O)[C@H](Cc2ccccc2)NC(=O)[C@@H](NC(=O)[C@H](CO)NC(=O)[C@@H](N)CO)CSSC[C@@H](C(=O)N[C@@H](CSC)C(=O)N[C@@H](CC(N)=O)C(=O)N[C@@H](CO)C(=O)N[C@@H](Cc2ccccc2)C(=O)N[C@@H](CCCN=C(N)N)C(N)=O)NC(=O)[C@H](CC(C)C)NC(=O)CNC(=O)[C@H](CO)NC(=O)[C@H](CCC(N)=O)NC(=O)[C@H](C)NC(=O)CNC1=O` (H-SSCFGGRIDRIGAQSGLCC(Me)NSFR-NH2; disulfide 3-18), the Relative potency in experiment [1] worked out at 1.3; in the experiment filed under Oryctolagus cuniculus it was 0.041. In addition, the Ratio in experiment [2] came to 32.

In the case of `CC[C@H](C)[C@@H]1NC(=O)[C@H](CCCN=C(N)N)NC(=O)[C@H](CC(=O)O)NC(=O)[C@H]([C@@H](C)CC)NC(=O)[C@H](CCCN=C(N)N)NC(=O)CNC(=O)CNC(=O)[C@H](Cc2ccccc2)NC(=O)[C@@H](NC(=O)[C@H](CO)NC(=O)[C@@H](N)CO)CSSC[C@@H](C(=O)N[C@@H](CO)C(=O)N[C@@H](CC(N)=O)C(=O)N[C@@H](CO)C(=O)N[C@@H](Cc2ccccc2)C(=O)N[C@@H](CCCN=C(N)N)C(N)=O)NC(=O)[C@H](CC(C)C)NC(=O)CNC(=O)[C@H](CO)NC(=O)[C@H](CCC(N)=O)NC(=O)[C@H](C)NC(=O)CNC1=O` (H-SSCFGGRIDRIGAQSGLCSNSFR-NH2; disulfide 3-18), the Relative potency in experiment [1] was 1.3; in the experiment filed under Oryctolagus cuniculus, 0.056. Also, the Ratio in experiment [2] was 23.

In the case of `CCC[C@H](NC(=O)[C@@H]1CSSC[C@H](NC(=O)[C@H](CO)NC(=O)[C@@H](N)CO)C(=O)N[C@@H](Cc2ccccc2)C(=O)NCC(=O)NCC(=O)N[C@@H](CCCN=C(N)N)C(=O)N[C@@H]([C@@H](C)CC)C(=O)N[C@@H](CC(=O)O)C(=O)N[C@@H](CCCN=C(N)N)C(=O)N[C@@H]([C@@H](C)CC)C(=O)NCC(=O)N[C@@H](C)C(=O)N[C@@H](CCC(N)=O)C(=O)N[C@@H](CO)C(=O)NCC(=O)N[C@@H](CC(C)C)C(=O)N1)C(=O)N[C@@H](CC(N)=O)C(=O)N[C@@H](CO)C(=O)N[C@@H](Cc1ccccc1)C(=O)N[C@@H](CCCN=C(N)N)C(N)=O` (H-SSCFGGRIDRIGAQSGLC[Nva]NSFR-NH2; disulfide 3-18), the Relative potency in experiment [1] stood at 0.63; in the experiment filed under Oryctolagus cuniculus, 0.047. The Ratio in experiment [2] came out at 13.

Turning to `CC[C@H](C)[C@@H]1NC(=O)[C@H](CCCN=C(N)N)NC(=O)[C@H](CC(=O)O)NC(=O)[C@H]([C@@H](C)CC)NC(=O)[C@H](CCCN=C(N)N)NC(=O)CNC(=O)CNC(=O)[C@H](Cc2ccccc2)NC(=O)[C@@H](NC(=O)[C@H](CO)NC(=O)[C@@H](N)CO)CSSC[C@@H](C(=O)NC(C)C(=O)N[C@@H](CC(N)=O)C(=O)N[C@@H](CO)C(=O)N[C@@H](Cc2ccccc2)C(=O)N[C@@H](CCCN=C(N)N)C(N)=O)NC(=O)[C@H](CC(C)C)NC(=O)CNC(=O)[C@H](CO)NC(=O)[C@H](CCC(N)=O)NC(=O)[C@H](C)NC(=O)CNC1=O` (some centres undefined) (H-SSCFGGRIDRIGAQSGLC[ξA]NSFR-NH2; disulfide 3-18), the Relative potency in experiment [1] is 0.94; in the experiment listed under Oryctolagus cuniculus, 0.16. Further, in experiment [2], the Ratio is 6.

On to `CC[C@H](C)[C@@H]1NC(=O)[C@H](CCCN=C(N)N)NC(=O)[C@H](CC(=O)O)NC(=O)[C@H]([C@@H](C)CC)NC(=O)[C@H](CCCN=C(N)N)NC(=O)[C@@H](NC(=O)CNC(=O)[C@H](Cc2ccccc2)NC(=O)CNC(=O)[C@H](CO)NC(=O)[C@@H](N)CO)CSSC[C@@H](C(=O)NCC(=O)N[C@@H](CC(C)C)C(=O)NCC(=O)NCC(=O)N[C@@H](CC(N)=O)C(=O)N[C@@H](CO)C(=O)N[C@@H](Cc2ccccc2)C(=O)N[C@@H](CCCN=C(N)N)C(N)=O)NC(=O)[C@H](CCC(N)=O)NC(=O)[C@H](C)NC(=O)CNC1=O` (H-SSGFGCRIDRIGAQCGLGGNSFR-NH2; disulfide 6-15), for which the Ki in experiment [3] was 7.4 nM. The Relative potency in experiment [1] turned out to be 1.3; in the experiment filed under Oryctolagus cuniculus, 0.011. Besides, the Ratio in experiment [2] is 118.

Consider `CC[C@H](C)[C@@H]1NC(=O)[C@H](CCCN=C(N)N)NC(=O)[C@H](CC(=O)O)NC(=O)[C@H]([C@@H](C)CC)NC(=O)[C@H](CCCN=C(N)N)NC(=O)[C@@H](NC(=O)CNC(=O)[C@H](Cc2ccccc2)NC(=O)CNC(=O)[C@H](CO)NC(=O)[C@@H](N)CO)CSSC[C@@H](C(=O)N[C@@H](CC(C)C)C(=O)NCC(=O)NCC(=O)N[C@@H](CC(N)=O)C(=O)N[C@@H](CO)C(=O)N[C@@H](Cc2ccccc2)C(=O)N[C@@H](CCCN=C(N)N)C(N)=O)NC(=O)[C@H](CO)NC(=O)[C@H](CCC(N)=O)NC(=O)[C@H](C)NC(=O)CNC1=O` (H-SSGFGCRIDRIGAQSCLGGNSFR-NH2; disulfide 6-16), for which the Relative potency was 0.81 in experiment [1] and 0.00072 in the experiment listed under Oryctolagus cuniculus. Moreover, the Ratio in experiment [2] is 1120.

For the compound `CC[C@H](C)[C@@H]1NC(=O)[C@H](CCCN=C(N)N)NC(=O)[C@H](CC(=O)O)NC(=O)[C@H]([C@@H](C)CC)NC(=O)[C@H](CCCN=C(N)N)NC(=O)[C@@H](NC(=O)CNC(=O)[C@H](Cc2ccccc2)NC(=O)[C@H](CO)NC(=O)[C@H](CO)NC(=O)[C@@H](N)CO)CSSC[C@@H](C(=O)NCC(=O)N[C@@H](CC(C)C)C(=O)NCC(=O)N[C@@H](CO)C(=O)N[C@@H](CC(N)=O)C(=O)N[C@@H](CO)C(=O)N[C@@H](Cc2ccccc2)C(=O)N[C@@H](CCCN=C(N)N)C(N)=O)NC(=O)[C@H](CCC(N)=O)NC(=O)[C@H](C)NC(=O)CNC1=O` (H-SSSFGCRIDRIGAQCGLGSNSFR-NH2; disulfide 6-15), the Relative potency was found to be 0.44 in experiment [1] and 0.0015 in the experiment filed under Oryctolagus cuniculus. Further, in experiment [2], the Ratio worked out at 293.

Turning to `CCC[C@H](NC(=O)CNC(=O)[C@H](CC(C)C)NC(=O)CNC(=O)[C@@H]1CSSC[C@H](NC(=O)CNC(=O)[C@H](Cc2ccccc2)NC(=O)[C@H](CCC)NC(=O)[C@H](CO)NC(=O)[C@@H](N)CO)C(=O)N[C@@H](CCCN=C(N)N)C(=O)N[C@@H]([C@@H](C)CC)C(=O)N[C@@H](CC(=O)O)C(=O)N[C@@H](CCCN=C(N)N)C(=O)N[C@@H]([C@@H](C)CC)C(=O)NCC(=O)N[C@@H](C)C(=O)N[C@@H](CCC(N)=O)C(=O)N1)C(=O)N[C@@H](CC(N)=O)C(=O)N[C@@H](CO)C(=O)N[C@@H](Cc1ccccc1)C(=O)N[C@@H](CCCN=C(N)N)C(N)=O` (H-SS[Nva]FGCRIDRIGAQCGLG[Nva]NSFR-NH2; disulfide 6-15), the Relative potency in experiment [1] was 0.26; in the experiment listed under Oryctolagus cuniculus, 0.00091. For the same compound, the Ratio in experiment [2] was determined as 286.
